Assay outcomes (PubChem BioAssay)
Sampled rows, rich in hits. Any-hit rate of the full collection: about 0.72%.
hIAP act = human IAP activators, primary screen, biochemical, luminescence, uHTS; AID 2524, 2010; Intestinal-type alkaline phosphatase (Homo sapiens), P09923; purified human IAP, CDP-Star luminescence, 30 min; stronger effect = higher value; 1 = vehicle-only enzyme, 0 = enzyme-free background; activation factor at 10 µM; hit rate 0.16% among 330,000;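 active = activation factor of the enzyme at least 2-fold when tested at 20 µM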
Target sequence (P09923 whole entry, looked up): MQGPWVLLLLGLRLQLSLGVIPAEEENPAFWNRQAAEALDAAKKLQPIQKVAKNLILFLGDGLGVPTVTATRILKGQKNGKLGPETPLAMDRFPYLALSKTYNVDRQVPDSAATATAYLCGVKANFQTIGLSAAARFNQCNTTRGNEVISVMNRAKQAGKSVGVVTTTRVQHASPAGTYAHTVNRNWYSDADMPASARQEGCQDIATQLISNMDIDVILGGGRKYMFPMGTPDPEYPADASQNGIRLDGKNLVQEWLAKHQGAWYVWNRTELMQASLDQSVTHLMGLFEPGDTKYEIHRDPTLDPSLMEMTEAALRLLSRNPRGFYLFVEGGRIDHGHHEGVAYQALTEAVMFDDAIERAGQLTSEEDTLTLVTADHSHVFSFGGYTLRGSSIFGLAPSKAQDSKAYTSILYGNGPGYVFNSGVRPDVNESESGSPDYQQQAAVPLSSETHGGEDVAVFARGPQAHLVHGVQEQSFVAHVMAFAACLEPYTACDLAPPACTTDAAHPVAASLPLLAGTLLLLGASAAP
mIAP activ = activators of mouse IAP, primary screen, biochemical, luminescence, uHTS; intestinal alkaline phosphatase [Mus musculus]; muIAP, CDP-Star luminescence, 30 min; stronger effect = higher value; 1 = vehicle-only enzyme signal, 0 = enzyme-free wells; activation factor at 10 µM; hit rate 0.24% among 330,000; AID 2805, 2010;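 active = activation factor of at least 2 at 20 µM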
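Assay system: mouse IAP enzyme; reagent: chemiluminescent substrate CDP-Star; dosing: test compounds delivered from DMSO solution; schedule: 30 min at room temperature; measured by: luminescence from enzymatic CDP-Star hydrolysis; controls: DMSO-only wells and no-enzyme negative control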
hIAP inh = human IAP inhibitors, primary screen, biochemical, luminescence, uHTS. Intestinal-type alkaline phosphatase (Homo sapiens), P09923. purified IAP, CDP-Star luminescence, 30 min. inhibition, % at 10 µM. hit rate 0.12% among 330,000;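 active = inhibition reaching a set limit with compound at 10 µM in the primary screen, cut at about 35% in these data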;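 also: plate controls were DMSO wells with enzyme for no effect and no-enzyme buffer wells for full effect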
bIAP inh = bovine intestinal alkaline phosphatase inhibitors, primary screen, selectivity assay for TNAP inhibitor project, biochemical, bovine IAP, CDP-star luminescence. purified bovine IAP, 30 min. AID 1019, 2008. alkaline phosphatase, intestinal [Bos taurus]. inhibition, % at 20 µM. 190,000 tested, under 10 active;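 active = over 50% inhibition of intestinal alkaline phosphatase at 20 µM in the single-dose screen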
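Assay system – bovine IAP enzyme · Quantity – bovine IAP at 1/65,000,000 final dilution · Detection – CDP-star luminescence signal · Times – 30 min reaction at room temperature · Also added – CDP-star substrate at 30 µM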
mIAP block = inhibitors of mouse IAP, primary screen, biochemical, luminescence, uHTS | intestinal alkaline phosphatase [Mus musculus] | purified mouse IAP, CDP-Star luminescence, 30 min | inhibition, % at 10 µM | hit rate 0.2% among 330,000 | AID 2806, 2010;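 active = inhibition of at least 40% at 10 µM in the primary screen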;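 also: plate controls were DMSO with enzyme for no effect and no enzyme wells for full effect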
bIAP act = bovine intestinal alkaline phosphatase activators, primary screen, biochemical, bovine IAP, CDP-star luminescence; purified bovine IAP, 30 min; stronger effect = higher value; fold of DMSO-control signal, blank-subtracted; activation factor at 20 µM; hit rate 0.17% among 200,000; AID 1016, 2008;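 active = activation factor of 2 or more at 20 µM, a signal rise over negative controls twice the positive control's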
hIAP act confirm = human IAP activators, confirmation, biochemical, luminescence, single concentration, uHTS hits. shares compounds with hIAP act. hit rate 10% among 880. activation (%Activity, negative = activation), % at 8.3 µM. purified IAP, CDP-Star luminescence, 30 min; stronger effect = lower value;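 active = at least twofold enzyme activation in any of six single-dose repeats, which the averaged readout prints as negative percent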
An asterisk follows results filed as active; . = no result shown.

SMILES	hIAP act	mIAP activ	hIAP inh	bIAP inh	mIAP block	bIAP act	hIAP act confirm
Cc1nn(Cc2ccc(F)cc2)c(C)c1NC(=O)C1c2ccccc2Oc2ccccc21	1.2	2.9*	-20	18	-188	0.8	.
CCNC(=S)NNC(=O)CSc1nc2ccccc2[nH]1	2.4*	1.1	-143	-29	-10	1.3	-30
C[C@@H](NC(=O)c1[nH]cnc1C(=O)Nc1nccs1)c1ccccc1	2.2*	0.97	-124	.	3	.	12
O=C(NCc1ccccc1)NC12CC3CC(CC(C3)C1)C2	0.95	1.1	5	.	-10	.	.
O=C(CCNS(=O)(=O)c1ccccc1)NNC(=O)c1csc(N2CCOCC2)n1	1.9	0.81	-91	.	19	.	.
COc1ccc(S(=O)(=O)Nc2cccc(/C=C/C(=O)O)c2)cc1	0.96	1	4	-357	-1	4.6*	.
Cc1ccc(CNC(=O)C2CCN(S(=O)(=O)c3cccnc3)CC2)cc1	1.2	1	-18	.	0	.	.
CC(C)(C)NCC(=O)c1c[nH]c2ccccc12	2.1*	1.1	-108	10	-15	0.9	-58
COc1cc(/C=C2/CCC/C(=C\c3cc(O)c(OC)c(Cl)c3)C2=O)cc(Cl)c1O	0.6	0.64	40*	.	36	0.4	2
COc1ccc2nc3cc(Cl)ccc3c(Nc3cc(CN4CCCC4)c(O)c(CN4CCCC4)c3)c2n1	0.57	0.88	43*	.	12	.	-60*
Cc1ccc(NC(=O)c2sc3ccccc3c2Cl)nc1	2.1*	0.98	-110	1	2	1	-29
CCN(CC(=O)NC(c1ccccc1)c1ccccc1)Cc1nc2ccccc2c(=O)[nH]1	2.1*	1.6	-113	-142	-65	2.4*	-65
CCc1ccc(/C=C/C(=O)c2ccc(S(=O)(=O)N(C)C)cc2)cc1	0.76	0.95	24	4	5	1	.
CC(C)(C)c1ccc(OCC(=O)Nc2ccc(-c3nc4cccnc4o3)cc2)cc1	0.87	0.89	13	-95	11	2*	.
O=c1c2cc(O)c(O)cc2oc2cc(O)c(C3OC(CO)C(O)C(O)C3O)c(O)c12 (centres undefined)	0.18	0.69	82*	.	30	.	-148*
C[C@H](CO)N1C[C@H](C)[C@@H](CN(C)S(=O)(=O)c2ccc(F)cc2)Oc2ccc(NC(=O)Nc3ccc(C(F)(F)F)cc3)cc2C1=O	0.93	1.3	7	.	-33	.	.
O=C(NN1C(=O)/C(=C/c2ccc(O)c([N+](=O)[O-])c2)SC1=S)c1ccccc1Cl	0.65	0.75	35*	16	25	0.8	39
C1CCC(Nc2nc3nonc3nc2N2CCSCC2)C1	0.63	1	37*	-9	-3	1.1	-3
COC(CNC(=O)c1cn(C)c2ccc(S(=O)(=O)N3CCOCC3)cc2c1=O)OC	1	0.95	-5	.	5	.	.
CCCOC(=O)c1ccc(Oc2c(-c3ccc(O)cc3O)n[nH]c2C)cc1	2.3*	1.1	-132	-48	-12	1.5	-62
O=C(Nc1ccc(S(=O)(=O)N2CCCCC2)cc1)c1ccccc1Cl	0.86	1	14	19	-1	0.8	.
Cc1cc(=O)oc(C)c1C(=O)OCC(=O)c1ccc(Cl)c(Cl)c1	1	1	-1	11	-2	0.9	.
C[C@@H](C(=O)Nc1ccc(SC(F)F)cc1)N1C(=O)C2CCCCC2C1=O (some centres undefined)	0.89	1.1	11	.	-10	.	.
O=C(NC(=S)NNC(=O)c1ccco1)c1ccccc1	2*	0.73	-103	.	27	.	21
CC(C)Oc1ccc(CNC(=S)Nc2ccccc2)cc1Cl	1.3	1.9	-30	.	-86	.	.
SMILES	hIAP act	mIAP activ	hIAP inh	bIAP inh	mIAP block	bIAP act	hIAP act confirm
Cc1ccc(C(=O)N(Cc2cccs2)C2CCS(=O)(=O)C2)cc1 (centres undefined)	0.58	0.95	42*	.	5	.	-3
Fc1ccccc1NC(=S)NCc1ccc(Cl)cc1	1.1	1.5	-12	.	-51	.	.
Cc1ccc(NC(=S)NCc2ccc(F)cc2)cc1	1.1	1.4	-6	.	-45	.	.
O=C(CC(NS(=O)(=O)c1ccc(Cl)cc1)c1ccco1)N1CCc2ccccc21 (centres undefined)	1.2	1	-17	28	-4	0.7	.
CS(=O)(=O)c1ccc(Cl)c(NC(=O)Cc2ccsc2)c1	0.64	1	36*	.	-2	.	5
COc1ccc(-n2nc3ccc(NS(C)(=O)=O)cc3n2)cc1Cl	0.62	1.1	38*	6	-9	0.9	1
c1ccc(-n2ncc3c2ncn2nnnc32)cc1	1.2	1	-18	-7	-5	1.1	.
CC(C)Oc1cccc(C(=O)Nc2ncn[nH]2)c1	2.2*	0.96	-124	.	4	.	5
O=C(COc1ccccc1)NCC(=O)N/N=C/c1cc(Br)ccc1OCc1ccccc1	1.2	0.96	-22	13	4	0.9	.
COC(=O)CSc1nnc(Cc2ccccc2)n1-c1ccc(C)cc1	0.94	1.1	6	-4	-6	1	.
CCCCOc1cccc(C2/C(=C(\O)c3ccc4c(c3)OCCO4)C(=O)C(=O)N2CCN2CCOCC2)c1 (centres undefined)	0.58	1	42*	.	-1	.	-91*
Cc1ccc(NC(=O)NCc2ccc3c(c2)OCO3)cc1	0.9	1.2	10	11	-17	0.9	.
Cc1cc(NC(=O)Nc2cccc(Cl)c2)n(-c2ccccn2)n1	1.2	1.7	-17	.	-68	.	.
COc1ccc(OC)c(NC(=O)c2cc(-c3cc(C)ccc3O)n[nH]2)c1	2.1*	1	-108	.	-2	.	-42*
COc1ccccc1/C=C/C=N/n1c(-c2n[nH]c3c2CCC3)n[nH]c1=S	2*	1	-104	.	-1	.	27
Cc1nc(S/C(=C/c2ccc(-c3ccc(Cl)cc3)o2)C(=O)O)n[nH]1	2.2*	0.92	-120	13	8	0.9	-89*
O=C(Cc1ccccc1)NNC(=S)Nc1ccccc1	2.2*	0.93	-118	-33	7	1.3	9
Cc1cccc(C(=O)NNC(=O)CCCCC(=O)NNC(=O)c2cccc(C)c2)c1	2.4*	1.1	-144	.	-7	.	-4
COc1ccccc1N1CCN(C(=O)CSc2nc(C)cc(=O)[nH]2)CC1	0.86	1	14	5	0	1	.
O=C(NCc1cccs1)Nc1cccc(Cl)c1	1	1.8	-4	.	-84	.	.
O=C(O)CCc1ccc(-c2ccc(Br)cc2)n1-c1cccc(O)c1	1.1	0.99	-7	.	1	.	.
